The source made the active and inactive calls. The rule behind the calls is not given here.
Tests used:
[1] = biological target: T1, NAD(P)H dehydrogenase [quinone] 1 (Homo sapiens, UniProt P15559); assay: Binding affinity to recombinant human NQO1 by fluorescence polarization competition assay
Method in brief: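 Fluorescence polarization was read at 485 nm excitation and 535 nm emission in HEPES buffer. Free-probe mP was first measured over a range of probe concentrations without protein. For competition, wells held varying probe concentrations with NQO1 added from a 100 nM solution. IC50 was taken from a plot of % inhibition against concentration.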

[2] = biological target: T1, NAD(P)H dehydrogenase [quinone] 1; assay: Binding affinity to NQO1 in human A549 cells at 50 uM incubated for 10 mins by DAPI staining based fluorescence microscopy imaging; assay type: cell-based
Method in brief: (§1)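 A549 cells were rinsed with serum-free medium. Probe, from a 10 mM DMSO stock diluted in serum-free medium, was applied at 10 or 50 μM for 10 min at 37 °C, then washed off. For the inhibition condition, 10 μM DIC was co-incubated with the probe under the same conditions. Nuclei were stained with DAPI and cells imaged by laser scanning confocal microscopy.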

[3] = biological target: T1, NAD(P)H dehydrogenase [quinone] 1; assay: Binding affinity to NQO1 in human A549 cells at 10 uM incubated for 10 mins by DAPI staining based fluorescence microscopy imaging; assay type: cell-based; method in brief: as §1
[4] = biological target: T1, NAD(P)H dehydrogenase [quinone] 1; assay: Binding affinity to NQO1 in human A549 cells at 10 uM incubated for 10 mins in presence of 10 uM DIC by DAPI staining based fluorescence microscopy imaging; assay type: cell-based; method in brief: as §1
[5] = biological target: T1, NAD(P)H dehydrogenase [quinone] 1; assay: Binding affinity to NQO1 in human A549 cells at 50 uM incubated for 10 mins in presence of 10 uM DIC by DAPI staining based fluorescence microscopy imaging; assay type: cell-based; method in brief: as §1
[6] = biological target: T1, NAD(P)H dehydrogenase [quinone] 1; assay: Inhibition of recombinant human NQO1 assessed as reduction in oxidation of NADPH to NADP+ using b-lap as substrate and NADPH in presence of 0.14% (w/v) BSA

Question: `O=C1OC2(c3ccc(O)cc3Oc3cc(O)ccc32)c2ccc(NC(=S)NCCCCCCOc3ccc(/C=C/C(=O)c4c(O)c5ccccc5oc4=O)cc3)cc21` was tested. Which EC50 [1] did it give?
Answer: Its EC50 is 2950 nM.

Question: What about the Activity [2] of the same compound?
Answer: The Activity was “Active”.

Question: And the Activity [3]?
Answer: Its Activity is “Active”.

Question: What about the Activity [4] of the same compound?
Answer: Its Activity is “inactive”.

Question: What about the Activity [5] of the same compound?
Answer: The Activity was “inactive”.

Question: And the IC50 [6]?
Answer: The IC50 was 980 nM.
